Data from ChEMBL document CHEMBL4706726, “Glucosamine and Its Analogues as Modulators of Amyloid-β Toxicity” (ACS Med Chem Lett, 2021).
The source made the active and inactive calls. No cut-off for these calls is given here.

Columns and labels:
SH-SY5Y [1] = test: Cytotoxicity against human SH-SY5Y cells assessed as reduction in cell viability at 1 mM measured after 1 day by alamar blue assay; format: cell-based; conditions: 24 h, 1000 µM
Method in brief: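 SH-SY5Y neuroblastoma cells exposed to each monosaccharide (1 mM) under cell culture conditions without Aβ42. Viability screened for cytotoxicity.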

[2] = target: Amyloid-beta precursor protein (Homo sapiens) (UniProt P05067); test: Modulation of human amyloid beta (1 to 42) supramolecular organization at 0.4 mM by dynamic light scattering based analysis; conditions: filed as modulator
[3] = target: Amyloid-beta precursor protein (Homo sapiens) (UniProt P05067); test: Modulation of human amyloid beta (1 to 42) supramolecular organization assessed as reduction in antiparallel beta-sheets characteristic of cytotoxic Abeta42 aggregates at 1 mM measured for 5 days by CD spectrometry; conditions: filed as modulator, time 5.0 day
Method in brief: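 Aβ42 secondary structure followed by circular dichroism over 1 and 5 days, with 1 mM of each monosaccharide present. Loss of antiparallel β-sheet was scored against 25 μM Aβ42 control. Error bars SD.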

[4] = target: Amyloid-beta precursor protein (Homo sapiens) (UniProt P05067); test: Modulation of amyloid beta (1 to 42) supramolecular organization in human SH-SY5Y cells assessed as reduction in insulin resistance by measuring reduction in Abeta-42-induced IRS1 phosphorylation at Ser612 residue at 1 mM incubated for 1 hr by immunoblot analysis; format: cell-based; conditions: filed as modulator
Method in brief: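 SH-SY5Y cells cultured 1 h in medium with 10% FBS and no added insulin, with or without Aβ42 (25 μM) and each monosaccharide. IRS1 phosphorylation at S612 quantified by expression analysis. Parallel runs supplemented with 5 nM insulin.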

[5] = target: Amyloid-beta precursor protein (Homo sapiens) (UniProt P05067); test: Modulation of human amyloid beta (1 to 42) supramolecular assembly assessed as elongation of amyloid beta42 fibrils at <50 mM measured for 10 days by ThT dye based fluorescence spectrophotometry; conditions: filed as modulator, dose mM <50, time 10.0 day
Method in brief: (§1)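 Aβ42 aggregation kinetics followed for 10 days by thioflavin-T fluorescence, which reports parallel β-sheets. Each monosaccharide tested at several concentrations from 250 μM up to 50 mM.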

SH-SY5Y [6] = test: Neuroprotective activity against Abeta-42-induced cytotoxicity in human SH-SY5Y cells assessed as increase in cell viability at 1 mM measured upto 5 days by alamar blue assay; format: functional, cell-based; conditions: time day <=5
Method in brief: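 SH-SY5Y cells incubated with Aβ42 plus each monosaccharide (1 mM) for 5 h, 24 h and 5 days. Cell viability measured at each time.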

[7] = target: Amyloid-beta precursor protein (Homo sapiens) (UniProt P05067); test: Modulation of human amyloid beta (1 to 42) supramolecular assembly assessed as elongation of amyloidbeta42 fibrils at 50 mM measured for 10 days by ThT dye based fluorescence spectrophotometry; conditions: time 10.0 day; method in brief: as §1
[8] = target: Amyloid-beta precursor protein (Homo sapiens) (UniProt P05067); test: Modulation of human amyloid beta (1 to 42) supramolecular organization assessed as prevalence of Abeta42 fibrils with parallel beta-sheets at 1 mM incubated for 5 days by ATR-FITR analysis; conditions: time 5.0 day
[9] = target: Amyloid-beta precursor protein (Homo sapiens) (UniProt P05067); test: Modulation of amyloid beta (1 to 42) supramolecular organization in human SH-SY5Y cells assessed as reduction in insulin resistance by measuring increase in AKT1 phosphorylation phosphorylation at Ser473 residue at 1 mM incubated for 1 hr by immunoblot analysis; format: cell-based; conditions: filed as modulator
Method in brief: (§2)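 SH-SY5Y cells in medium with 10% FBS, no added insulin, cultured 1 h with Aβ42 (25 μM) with or without monosaccharide (1 mM); protein expression read by immunoblot.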

[10] = target: Amyloid-beta precursor protein (Homo sapiens) (UniProt P05067); test: (§3) Modulation of amyloid beta (1 to 42) supramolecular organization in human SH-SY5Y cells assessed as inhibition of Abeta42-induced disruption of cell membrane by measuring reduction in Ca2+ influx at 1 mM incubated for 24 hrs by Calcein-AM dye based scanning confocal fluorescence microscopy relative to control; conditions: filed as modulator
Method in brief: (§4)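 SH-SY5Y cells cultured 24 h with Aβ42 (25 μM) plus each monosaccharide (1 mM). Intracellular free Ca2+ imaged by fluorescence using Fluo3-AM […] as Ca2+ probes. Controls were cells cultured without Aβ42 and monosaccharide.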

[11] = target: Amyloid-beta precursor protein (Homo sapiens) (UniProt P05067); test: as §3, with “Fluo-3AM” for “Calcein-AM”; conditions: filed as modulator; method in brief: as §4
[12] = target: Amyloid-beta precursor protein (Homo sapiens) (UniProt P05067); test: Modulation of human amyloid beta (1 to 42) supramolecular organization assessed as reduction in amount of cytotoxic Abeta42 oligomers at 1 mM measured for 1 to 5 days by Western blot analysis; conditions: filed as modulator, time 1-5 day
Method in brief: (§5)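 Aβ42 (25 μM) incubated with monosaccharide (1 mM) for 1 or 5 days; assemblies detected by Western blot with antibody 6E10 and quantified by relative densitometry against Aβ42 alone; error bars SD.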

[13] = target: Amyloid-beta precursor protein (Homo sapiens) (UniProt P05067); test: Modulation of amyloid beta (1 to 42) supramolecular organization in human SH-SY5Y cells assessed as reduction in insulin resistance by measuring reduction in Abeta-42-induced IRS1 phosphorylation at Ser612 residue at 1 mM incubated for 1 hr in presence of insulin by immunoblot analysis; format: cell-based; conditions: filed as modulator
Method in brief: (§6)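 SH-SY5Y cells in medium with 10% FBS plus 5 nM insulin, cultured 1 h with Aβ42 (25 μM) with or without monosaccharide (1 mM); protein expression read by immunoblot.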

[14] = target: Amyloid-beta precursor protein (Homo sapiens) (UniProt P05067); test: Modulation of amyloid beta (1 to 42) supramolecular organization in human SH-SY5Y cells assessed as reduction in inflammation by measuring decrease in Abeta-42-induced ANXA1 expression at 1 mM incubated for 1 hr in presence of insulin by immunoblot analysis; format: cell-based; conditions: filed as modulator; method in brief: as §6
[15] = target: Amyloid-beta precursor protein (Homo sapiens) (UniProt P05067); test: Modulation of human amyloid beta (1 to 42) supramolecular organization assessed as reduction in 6E10 epitope binding site structure at 1 mM measured for 1 to 5 days by Western blot analysis; conditions: filed as modulator, time 1-5 day; method in brief: as §5
[16] = target: Amyloid-beta precursor protein (Homo sapiens) (UniProt P05067); test: Modulation of amyloid beta (1 to 42) supramolecular organization in human SH-SY5Y cells assessed as reduction in inflammation by measuring decrease in Abeta-42-induced ANXA1 expression at 1 mM incubated for 1 hr by immunoblot analysis; format: cell-based; conditions: filed as modulator; method in brief: as §2
[17] = target: Amyloid-beta precursor protein (Homo sapiens) (UniProt P05067); test: Modulation of amyloid beta (1 to 42) supramolecular organization in human SH-SY5Y cells assessed as reduction in AChE activity at 1 mM incubated for 1 day; format: cell-based; conditions: filed as modulator
Method in brief: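 SH-SY5Y neuroblastoma cells exposed to Aβ42 with monosaccharide (1 mM); cellular AChE activity read after 1 day of incubation.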

Amyloid-beta precursor protein (Homo sapiens), sequence (P05067 whole entry): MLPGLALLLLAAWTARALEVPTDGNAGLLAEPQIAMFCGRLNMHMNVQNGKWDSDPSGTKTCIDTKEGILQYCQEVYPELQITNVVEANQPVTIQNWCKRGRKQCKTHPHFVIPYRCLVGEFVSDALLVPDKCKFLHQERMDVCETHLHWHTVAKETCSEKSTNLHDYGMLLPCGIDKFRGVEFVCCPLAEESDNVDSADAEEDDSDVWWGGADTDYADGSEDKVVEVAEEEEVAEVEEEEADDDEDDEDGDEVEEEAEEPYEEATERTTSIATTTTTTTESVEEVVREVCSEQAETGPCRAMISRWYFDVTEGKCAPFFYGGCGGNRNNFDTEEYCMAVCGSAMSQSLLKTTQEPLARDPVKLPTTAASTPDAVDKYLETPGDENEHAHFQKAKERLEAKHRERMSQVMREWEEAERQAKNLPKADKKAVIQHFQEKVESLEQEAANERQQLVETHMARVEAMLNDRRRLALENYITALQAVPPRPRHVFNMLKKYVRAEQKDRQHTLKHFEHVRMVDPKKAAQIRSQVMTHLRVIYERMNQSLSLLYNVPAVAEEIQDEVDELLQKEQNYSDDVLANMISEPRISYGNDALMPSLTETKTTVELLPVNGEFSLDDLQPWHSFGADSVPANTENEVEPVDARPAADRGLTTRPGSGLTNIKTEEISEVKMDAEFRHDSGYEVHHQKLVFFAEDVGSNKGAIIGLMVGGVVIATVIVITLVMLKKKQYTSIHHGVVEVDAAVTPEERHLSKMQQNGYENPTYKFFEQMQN

SMILES	Activity (SH-SY5Y [1])	Activity [2]	Activity [3]	Activity [4]	Activity [5]	Activity (SH-SY5Y [6])	Activity [7]	Activity [8]	Activity [9]	inhibition [10]	inhibition [11]	Activity [12]	Activity [13]	Activity [14]	Activity [15]	Activity [16]	Activity [17]	Activity ([8]; filed as modulator)
CC(=O)N[C@H]1C(O)O[C@H](CO)[C@@H](O)[C@@H]1O (some centres not stated)	Non-Toxic	Active	Active	Active	Active	Active	inactive	inactive	–	–	–	–	–	–	–	–	–	–
N[C@@H]1[C@@H](O)[C@H](O)[C@@H](COS(=O)(=O)O)O[C@H]1O	Non-Toxic	Active	Active	Active	Active	Active	inactive	–	Active	60%	41%	Active	Active	Active	Active	Active	Active	Active
N[C@@H]1[C@@H](O)[C@H](O)[C@@H](CO)O[C@H]1O	Non-Toxic	Active	Active	–	Active	Active	inactive	inactive	–	–	–	–	–	–	–	–	–	–
N[C@@H]1[C@@H](O)[C@H](O)[C@@H](COP(=O)(O)O)O[C@H]1O	Non-Toxic	Active	Active	Active	Active	Active	inactive	–	Active	Active	Active	–	Active	Active	Active	Active	–	Active
